Laboratory results published in BindingDB's records for doi:10.1021/jm9802620 (University of Washington, 1998).

Tests used:
[1] = molecular target: Glyceraldehyde-3-phosphate dehydrogenase (GAPDH); experiment: Inhibitory activity measured for Glyceraldehyde-3-phosphate dehydrogenase (GAPDH) in Leishmania. mexicana
In short: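 Recombinant glycosomal GAPDH of L. mexicana, T. cruzi or T. brucei; human enzyme from erythrocytes. NADH formation followed at 340 nm, 21 °C, in 0.1 M triethanolamine-HCl pH 7.6 with DTT, NaN3, MgSO4, EDTA, 10 mM K2HPO4, 0.8 mM glyceraldehyde-3-phosphate, 0.19 mM NAD+, 5% DMSO. Reaction started with enzyme. IC50 from 0–1 min initial rates at ≥5 inhibitor levels versus DMSO control.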

[2] = molecular target: Glyceraldehyde-3-phosphate dehydrogenase (GAPDH); experiment: Inhibitory activity was measured for Glyceraldehyde-3-phosphate dehydrogenase (GAPDH) in Leishmania. mexicana.

Structure (SMILES)	IC50 [1]	IC50 [2]
OC[C@H]1OC(n2cnc3c(N[C@@H]4CCCc5ccccc54)ncnc32)[C@H](O)[C@@H]1O (stereo not given in full)	0.36 mM	
CC(C)=CCNc1ncnc2c1ncn2C1O[C@H](CO)[C@@H](O)[C@H]1O (stereo not given in full)	> 5 mM	
CC(C)CCNc1ncnc2c1ncn2C1O[C@H](CO)[C@@H](O)[C@H]1O (stereo not given in full)		3.7 mM

Second part, the compound after the results:

IC50 [1]	IC50 [2]	Structure (SMILES)
0.7 mM		Cc1cccc(CNc2ncnc3c2ncn3C2O[C@H](CO)[C@@H](O)[C@H]2O)c1 (stereo not given in full)
3.1 mM		Nc1ccc(CNc2ncnc3c2ncn3C2O[C@H](CO)[C@@H](O)[C@H]2O)cc1 (stereo not given in full)
